The values below come from publication PMC4518544 (Journal of medicinal chemistry, 2015).

Entries after “also recorded” stand apart in the source; their conditions may differ. Where two headings read alike, the source gives them in different places. Some results are limits rather than exact numbers.

The target of series [1] is Grp94. The note with it: read-out: Kd for Grp94; cited from earlier work.
The target in series [2] is T1, Grp94 (Canis lupus familiaris, UniProt P41148). Nature of the series: FP competition binding assay, Grp94. Set-up: species or system Canine. The note with it: for decrease in affinity for Grp94 of N3-substituted compounds: compared to the N9-series; for Hsp90α/Grp94: ratio of IC50 values, Table 4; for decrease in Grp94 activity on linker substitution: relative to S-linked 9g; for diminished potency for Grp94 on substitution of N3 with C: relative to 18a and 18c.

For the next series, the target named is Hsp90α (Homo sapiens, UniProt P07900). The series is described as follows: FP competition binding assay, Hsp90α.
The next series addresses Hsp90β (Homo sapiens, UniProt P08238). The series is described as follows: FP competition binding assay, Hsp90β.
Another series deals with scanEDGE 97 kinase panel. The series is described as follows: scanEDGE kinase competition binding panel. The settings on record: 10 μM. The procedure, abridged: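 Competition binding panel. Kinase, biotinylated-ligand streptavidin beads and test compound (from 40× DMSO stocks) were incubated 1 h at room temperature in binding buffer with 6 mM DTT. Beads were washed and eluted 30 min with 0.5 μM free ligand. Eluted kinase was measured by qPCR.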

A further series has as its system TLR9. Nature of the series: TLR9 assay in transfected HEK 293T cells. The note with it: 24 h treatment. It is filed as cell-based. The procedure, abridged:
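HEK 293T cells were transfected with HA-tagged human TLR9 and split onto chamber slides 24 h later, then treated 24 h at varying concentrations. Cells were fixed (4% paraformaldehyde, 20 min), permeabilized (0.1% Triton X-100, 10 min) and blocked (3% BSA, 30 min). Staining used anti-HA (1:250, 1 h) or normal rabbit IgG, then Cy3 anti-rabbit (1:400), with DAPI mounting. Confocal imaging; fluorescence intensity was normalized to cell number.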

Series [3] deals with CpG induced TNF-α production. Nature of the series: TNFα ELISA, Raw264.7 cells stimulated with CpG. It is filed as cell-based, mouse. The settings on record: 18 h treatment. (In general: In an ELISA, binding on a coated surface is turned into a signal by an enzyme label.)
Series [4] concerns TNFα production in cells stimulated by LPS. The series is described as follows: TNFα ELISA, Raw264.7 cells stimulated with LPS. Type of series: cell-based, mouse. The settings on record: Hsp90-mediated effect.
Series [5] has as its system IGF-II secretion by differentiated myoblasts. The series is described as follows: C2C12 differentiation and IGF-II secretion assay. It is filed as cell-based, mouse. The note with it: 24 h treatment. The procedure, abridged:
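C2C12 mouse myoblasts kept in DMEM with 10% FBS. Differentiation was induced by switching to DMEM with 2% horse serum (36–48 h). After the switch, cells were treated 24 h. Medium was incubated overnight at 4 °C in anti-IGF-II-coated ELISA wells, then detected with biotinylated anti-IGF-II, HRP-streptavidin and TMB. Read at 450 nm and quantified against a recombinant IGF-II standard curve.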

Another series relates to HER2. Nature of the series: Immunoblotting of HER2 in SKBr3 cells. It is filed as cell-based. The procedure, abridged: (§1)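 SKBr3 cells were treated 24 h with DMSO or test compound and lysed in RIPA buffer (pH 7.4) with protease inhibitors. Protein was measured by BCA, and 5–50 μg was run on SDS–PAGE and transferred to nitrocellulose. Blots were probed for HER2 (1:500), Hsp70 (1:2500), cleaved PARP (1:2500) and β-actin (1:3000), then HRP secondary, ECL and film, with densitometry. Triplicate experiments.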
In general terms: A western blot detects proteins with antibodies after separation by electrophoresis.

Another series relates to Hsp70. Nature of the series: Immunoblotting of Hsp70 in SKBr3 cells. Type of series: cell-based. In a few lines:
as §1

The nature of a further series: Aqueous solubility. It is filed as physicochemical. The settings on record: water.
In series [6] the test system is HER2-overexpressing SKBr3 cells. The note with it: cited from earlier work.
The next series concerns cleaved PARP. Nature of the series: Immunoblotting of cleaved PARP in SKBr3 cells. The settings on record: 100 μM. It is filed as cell-based. The procedure, abridged: as §1
Another series relates to SKBr3 cells. The series is described as follows: CellTiter-Glo cell viability assay. The note with it: 100 μM, 72 h. It is filed as cell-based. The procedure, abridged:
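SKBr3 cells were grown in McCoy's 5A with 10% FBS at 37 °C under CO2, then treated 72 h with vehicle or test compound in quadruplicate wells. Viable cells were measured by CellTiter-Glo ATP luminescence. Points are means, n = 4.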
On the technique in general: Cellular ATP, detected with luciferase, serves as a proxy for viable cell number.

Series [7] concerns the target T1, Grp94. The note with it: cited from earlier work.

T1 sequence (P41148 22-804): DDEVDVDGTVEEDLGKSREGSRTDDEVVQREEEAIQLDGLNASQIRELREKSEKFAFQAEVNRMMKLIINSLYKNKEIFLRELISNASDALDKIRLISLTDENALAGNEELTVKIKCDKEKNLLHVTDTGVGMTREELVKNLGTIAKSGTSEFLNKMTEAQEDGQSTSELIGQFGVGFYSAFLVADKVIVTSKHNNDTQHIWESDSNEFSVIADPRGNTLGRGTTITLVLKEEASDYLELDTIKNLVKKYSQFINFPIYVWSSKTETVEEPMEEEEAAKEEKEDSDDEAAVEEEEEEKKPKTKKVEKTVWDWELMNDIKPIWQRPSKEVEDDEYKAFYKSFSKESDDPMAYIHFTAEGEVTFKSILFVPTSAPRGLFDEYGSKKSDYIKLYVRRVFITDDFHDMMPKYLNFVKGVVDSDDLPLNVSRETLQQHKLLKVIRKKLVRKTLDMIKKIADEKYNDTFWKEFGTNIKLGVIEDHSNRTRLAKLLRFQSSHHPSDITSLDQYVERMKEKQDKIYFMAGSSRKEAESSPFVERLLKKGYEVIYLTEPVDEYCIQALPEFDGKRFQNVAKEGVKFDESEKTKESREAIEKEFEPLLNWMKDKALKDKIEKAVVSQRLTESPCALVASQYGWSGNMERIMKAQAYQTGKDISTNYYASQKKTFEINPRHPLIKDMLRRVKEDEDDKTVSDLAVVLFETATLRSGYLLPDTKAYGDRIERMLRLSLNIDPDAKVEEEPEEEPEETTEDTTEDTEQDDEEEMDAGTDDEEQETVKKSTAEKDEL
Chain of Hsp90β (P08238 whole entry): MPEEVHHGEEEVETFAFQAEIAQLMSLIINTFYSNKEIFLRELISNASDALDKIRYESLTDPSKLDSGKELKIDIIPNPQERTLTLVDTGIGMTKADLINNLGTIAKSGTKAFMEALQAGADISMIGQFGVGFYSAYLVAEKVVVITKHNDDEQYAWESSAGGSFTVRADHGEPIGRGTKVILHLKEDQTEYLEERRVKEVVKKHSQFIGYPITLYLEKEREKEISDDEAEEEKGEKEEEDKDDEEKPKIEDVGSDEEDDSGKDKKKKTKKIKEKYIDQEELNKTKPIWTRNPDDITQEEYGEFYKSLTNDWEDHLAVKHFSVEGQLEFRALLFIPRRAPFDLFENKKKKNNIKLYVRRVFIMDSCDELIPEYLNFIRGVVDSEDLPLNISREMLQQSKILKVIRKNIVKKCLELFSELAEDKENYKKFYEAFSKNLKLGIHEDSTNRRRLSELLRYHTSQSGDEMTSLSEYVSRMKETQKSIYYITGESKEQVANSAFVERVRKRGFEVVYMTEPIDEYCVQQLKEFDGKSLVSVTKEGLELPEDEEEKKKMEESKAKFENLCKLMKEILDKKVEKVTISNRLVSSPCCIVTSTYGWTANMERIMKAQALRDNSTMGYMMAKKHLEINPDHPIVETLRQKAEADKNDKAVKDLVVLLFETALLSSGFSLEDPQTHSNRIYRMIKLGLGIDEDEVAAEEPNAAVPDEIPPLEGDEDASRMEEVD

Consider 5′-N-ethylcarboxamidoadenosine [NECA], for which the Kd (as a rule, the concentration at which binding is half-saturated) on Grp94 [1] was 0.2 µM.

On to `C#CCCCn1cnc(N)c2nc(Sc3ccccc3Cl)nc1-2` [9a′, 8-(2-Chlorophenylthio)-3-(pent-4-ynyl)-3H-purin-6-amine], for which, at Grp94 [2], the IC50 (commonly the concentration at which inhibition is half-maximal) came out at 100 ± 10 µM and the “decrease in affinity for Grp94 of N3-substituted compounds” value (from here on “decrease in affinity for Grp94”) was 10–400 fold.

Consider `C#CCCCn1cnc(N)c2nc(Sc3ccccc3OC)nc1-2` [9b′, 8-(2-Methoxyphenylthio)-3-(pent-4-ynyl)-3H-purin-6-amine], for which, on Grp94 [2], the IC50 is more than 100 µM.

On Grp94 [2], `C#CCCCn1cnc(N)c2nc(Sc3ccccc3CO)nc1-2` [9c′, (2-(6-Amino-3-(pent-4-ynyl)-3H-purin-8-ylthio)phenyl)methanol] yielded a 50% inhibitory concentration (IC50) of more than 100 µM.

Take `C#CCCCn1cnc(N)c2nc(Sc3ccccc3OC(F)(F)F)nc1-2` [9d′, 3-(Pent-4-ynyl)-8-(2-(trifluoromethoxy)phenylthio)-3H-purin-6-amine]: the IC50 at Grp94 [2] was more than 100 µM.

Take `C#CCCCn1cnc(N)c2nc(Sc3ccc(Cl)cc3Cl)nc1-2` [9g′, 8-(2,4-Dichlorophenylthio)-3-(pent-4-ynyl)-3H-purin-6-amine]: on Grp94 [2], the IC50 came out at 2.37 ± 0.79 µM, the “decrease in affinity for Grp94” value was 10–400 fold and the Hsp90α/Grp94 is more than 210 µM.

Regarding `C#CCCCn1cnc(N)c2nc(Sc3ccc(OC)cc3OC)nc1-2` [9j′, 8-(2,4-Dimethoxyphenylthio)-3-(pent-4-ynyl)-3H-purin-6-amine], the 50% inhibitory concentration (IC50) on Grp94 [2] is more than 100 µM.

For `C#CCCCn1cnc(N)c2nc(Sc3cc(Cl)ccc3Cl)nc1-2` [9k′, 8-(2,5-Dichlorophenylthio)-3-(pent-4-ynyl)-3H-purin-6-amine], on Grp94 [2], the IC50 was 35.3 ± 5 µM and the “decrease in affinity for Grp94” value is given as 10–400 fold.

With `C#CCCCn1cnc(N)c2nc(Sc3cc(C)ccc3C)nc1-2` [9l′, 8-(2,5-Dimethylphenylthio)-3-(pent-4-ynyl)-3H-purin-6-amine], the IC50 at Grp94 [2] is more than 100 µM.

For the compound `C#CCCCn1cnc(N)c2nc(Sc3cc(C(F)(F)F)ccc3Cl)nc1-2` [9m′, 8-(2-Chloro-5-(trifluoromethyl)phenylthio)-3-(pent-4-ynyl)-3H-purin-6-amine], the IC50 on Hsp90α, on Hsp90β and at Grp94 [2] was more than 100 µM throughout.

For the compound `C#CCCCn1cnc(N)c2nc(Sc3cc(Cl)cc(Cl)c3)nc1-2` [9n′, 8-(3,5-Dichlorophenylthio)-3-(pent-4-ynyl)-3H-purin-6-amine], the IC50 on Hsp90β (read-out: IC50 Hsp90β, FP competition, Cy3B-GM probe) is more than 100 µM; on Grp94 [2] (read-out: IC50 Grp94, FP competition, Cy3B-GM probe), 100 ± 8 µM. For the same compound, the “decrease in affinity for Grp94” value at Grp94 [2] is 10–400 fold.

Compound `C#CCCCn1cnc(N)c2nc(Sc3cc(C)cc(C)c3)nc1-2` [9q′, 8-(3,5-Dimethylphenylthio)-3-(pent-4-ynyl)-3H-purin-6-amine] showed an IC50 at Grp94 [2] of more than 100 µM.

For `C#CCCCn1cnc(N)c2nc(Sc3cc(Cl)c(Cl)cc3Cl)nc1-2` [9v′, 3-(Pent-4-ynyl)-8-(2,4,5-trichlorophenylthio)-3H-purin-6-amine], at Grp94 [2], the IC50 stood at 2.08 µM, the “decrease in affinity for Grp94” value is 10–400 fold and the Hsp90α/Grp94 was more than 48 µM.

In the case of `C#CCCCn1cnc(N)c2nc(Sc3c(C)cc(C)cc3C)nc1-2` [9w′, 8-(Mesitylthio)-3-(pent-4-ynyl)-3H-purin-6-amine], at Grp94 [2], the IC50 is 20 ± 5 µM, the “decrease in affinity for Grp94” value is 10–400 fold and the Hsp90α/Grp94 was more than 5 µM.

For the compound `C#CCCCCn1c(Sc2cc(Cl)cc(Cl)c2)nc2c(N)ncnc21` [13b, 8-((3,5-Dichlorophenyl)thio)-9-(hex-5-yn-1-yl)-9H-purin-6-amine], the “decrease in potency for Grp94” value on Grp94 [2] (relative to 9n, chain length five to six carbons) is given as “approximately 3 fold”.

For the compound `C#CCCCn1c(S(=O)(=O)c2ccc(Cl)cc2Cl)nc2c(N)ncnc21` [14b, 8-((2,4-Dichlorophenyl)sulfonyl)-9-(pent-4-yn-1-yl)-9H-purin-6-amine], the “decrease in Grp94 activity on linker substitution” value (shortened to “decrease in Grp94 activity”) on Grp94 [2] is given as ~ 40 fold.

As to `C#CCCCn1c(Oc2ccc(Cl)cc2Cl)nc2c(N)ncnc21` [14c, 8-(2,4-Dichlorophenoxy)-9-(pent-4-yn-1-yl)-9H-purin-6-amine], the “decrease in Grp94 activity” value on Grp94 [2] is reported as 4–6 fold.

On to `C#CCCCn1c(Cc2ccc(Cl)cc2Cl)nc2c(N)ncnc21` [14d, 8-(2,4-Dichlorobenzyl)-9-(pent-4-yn-1-yl)-9H-purin-6-amine], for which the “decrease in Grp94 activity” value on Grp94 [2] was 4–6 fold.

As to `CC(C)NCCCn1c(Sc2cc(Cl)cc(Cl)c2)nc2c(N)ncnc21` [18c, 8-((3,5-Dichlorophenyl)thio)-9-(3-(isopropylamino)propyl)-9H-purin-6-amine], on Grp94 [2], the “selectivity for Grp94 over Hsp90α/β” value is given as more than 100 fold. Further, in the series on scanEDGE 97 kinase panel, the “interaction with kinase panel” value was “inert”. Besides, the “expression of TLR9 in the post-ER compartment” value with TLR9 is “dose-dependently inhibited”. For the same compound, the “CpG induced TNF-α production” value in series [3] is reported as “dose-dependently inhibited”. Moreover, the “TNFα production in cells stimulated by LPS” value in series [4] is given as “lack of activity”. In addition, in series [5], the “IGF-II secretion by differentiated myoblasts” value is given as “dose-dependently inhibited”. In addition, the “steady-state levels of HER2 kinase” value in the series on HER2 (HER2 overexpressing breast cancer cells, 24 h) was “reduced”. In the series on Hsp70 (24 h), the Hsp70 induction entry is given as “no Hsp70 induction; also recorded: did not modulate”. Further, the solubility (usually the dissolved amount per volume that the medium holds) in “Aqueous solubility” was more than 10000 µg/mL. Further, the “growth of SKBr3 cells” value in series [6] is “growth impairment”.

Regarding `CC(C)NCCCn1cnc(N)c2nc(Sc3cc(Cl)cc(Cl)c3)nc1-2` [18c′, 8-((3,5-Dichlorophenyl)thio)-3-(3-(isopropylamino)propyl)-3H-purin-6-amine], at Grp94 [2], the “decrease in affinity for Grp94” value is reported as 10–400 fold and the Hsp90α/Grp94 was more than 39 µM.

Turning to `CC(C)NCCCn1c(Sc2ccc(Cl)cc2Cl)nc2c(N)nccc21` [18d, 2-((2,4-Dichlorophenyl)thio)-1-(3-(isopropylamino)propyl)-1H-imidazo[4,5-c]pyridin-4-amine], on Grp94 [2], the “diminished potency for Grp94 on substitution of N3 with C” value is reported as 5–8 fold.

Consider `CC(C)NCCCn1c(Sc2cc(Cl)cc(Cl)c2)nc2c(N)nccc21` [18e, 2-((3,5-Dichlorophenyl)thio)-1-(3-(isopropylamino)propyl)-1H-imidazo[4,5-c]pyridin-4-amine], for which, on Grp94 [2], the “diminished potency for Grp94 on substitution of N3 with C” value was 5–8 fold.

For `CC(C)NCCCn1c(Sc2cc3c(cc2N(C)C)OCO3)nc2c(N)ncnc21` [18g], at Grp94 [2], the “loss of affinity for Grp94 compared to PU-H71 (5)” value was 10 fold and the “lower affinity for Grp94 compared to Hsp90α” value was ~ 3 fold.

Consider `COC(=O)c1c(O)cc(O)c(Cl)c1CCc1nccn1Cc1ccccc1` [compound 3], for which the HER2 level entry with HER2 (SKBr3 cells, 100 μM) is on record as “possibly a slight reduction in HER2”. Moreover, in the series on HER2 (up to 10 μM), the “effect in SKBr3 cells” value is recorded as “no effect”. Besides, the Hsp70 induction entry in the series on Hsp70 (100 μM) is “Hsp70 induction”. Further, the PARP cleavage result in the series with cleaved PARP is listed as “minor PARP cleavage”. Moreover, the cell viability entry with SKBr3 cells was “cellular toxicity”. In addition, in series [6], the “antiproliferative effects against SKBr3 cells” value was “lacked antiproliferative effects”.

In the case of `C#CCCCn1cnc(N)c2nc(Sc3ccc(C)cc3C)nc1-2` [compound 4, 8-(2,4-Dimethylphenylthio)-3-(pent-4-ynyl)-3H-purin-6-amine], the IC50 on Hsp90α is more than 250 µM.

`CN(C)c1cc2c(cc1Sc1nc3c(N)nccc3n1CCNCC(C)(C)C)OCO2` [compound 22]: the “lower affinity for Grp94 than for Hsp90α or Hsp90β” value at Grp94 [7] is ~ 6 fold.
